Assays:
[1] = test system: Mus musculus; test: Body weight difference (BWD) of test animals administered with 100 mg/kg compound is determined on day 14 for M5076 minus 1 tumor cells; format: functional
Summary of the method: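 M5076 sarcoma: 10^6 cells inoculated ip on day 0 in B6C3F1 mice. Fresh saline suspension dosed ip every fourth day, on days 1, 5, 9 and 13. Body weight difference in g (treated minus control) taken as day 14 minus day 1. Ten mice per group.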

[2] = test system: Mus musculus; test: Body Weight Difference (BWD) of test animals administered with 25 mg/kg compound is determined on day 5 for P388 tumor cells; format: functional
Summary of the method: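 P388 leukaemia: about 10^6 cells in ascitic fluid inoculated ip on day 0 (CD2F1 mice). Compound given ip in normal saline as a freshly prepared solution or suspension, once daily on days 1–5. Treated-minus-control body weight difference in g, taken as day 5 minus day 1 weight. Groups of six.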

[3] = test system: Mus musculus; test: Ability of 200 mg/kg of compound to kill M5076 tumor cells in mice is expressed as the log of the tumor cell population at the onset of treatment minus the log of the tumor cell population at the end of treatment; format: functional
Summary of the method: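 M5076 sarcoma, 10^6 cells ip on day 0 in B6C3F1 mice. Drug given ip as a fresh saline suspension every fourth day (days 1, 5, 9, 13). % T/C is median survival of treated versus control mice, counting long-term survivors. Cures are 60-day survivors. Log cell kill is derived from this.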

[4] = test system: Mus musculus; test: The toxicity day was evaluated on day 5 for L1210 tumor cells of test animals dosed with 12.5 mg/kg of compound; 6/6; format: functional
Summary of the method: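 L1210 leukaemia, 10^5 cells, implanted ip on day 0. Freshly prepared saline suspension dosed ip daily on days 1-5. Toxicity evaluated on day 5 as survivors over animals in the initial test group.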

[5] = test system: Mus musculus; test: The toxicity day was evaluated […] for MX-1 tumor cells of test animals dosed with 100 mg/kg of compound; 6/6; format: functional
Summary of the method: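 Human MX-1 mammary xenograft, a 1 mm3 (0.5 mg) tumor fragment implanted under the renal capsule of NCR-nu mice on day 0. Drug given ip as a fresh saline suspension on days 1, 5 and 9. Tumor size is assessed on day 11. A negative % T/C is percent shrinkage relative to the initial implant. Survivors in the toxicity group are […].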

[6] = test system: Mus musculus; test: Toxicity day evaluation was carried out on day 5 for animal dosed with 12.5 mg/kg compound; 6/6; format: organism-based; design: dose 12.5 mg/kg; conditions: in vivo

For `CNC(=O)OCc1nc(SC)n(C)c1COC(=O)NC`, the BWD [1] was -1.2 g, the BWD [2] was -1.4 g and the KE [3] was 0.98. For the same molecule, the “Survivors / animals tested” value [4] was 6, the “Survivors / animals tested” value [5] was 6 and the “Survivors / animals tested” value [6] was 6.

Reference: ChEMBL document CHEMBL1124663, “Design, synthesis, antineoplastic activity, and chemical properties of bis(carbamate) derivatives of 4,5-bis(hydroxymethyl)imidazole” (J Med Chem, 1989)
